These results are taken from PubChem BioAssay AID504354 (Broad Institute, 2011).

The assay is described as follows: apoptosis induction in non-primed human MEWO line – cell-based, luminescence, dry powder, set 2, counter-screen for A1 inhibitor project, dose response (AID 504354). As to conditions: MEWO cells (unprimed), caspase-Glo luminescence, 3 h; at 16 µM; active compounds read high. Summed up: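 Doses: Compound delivered into wells by pin transfer | Assay system: Unprimed A1-expressing MEWO cells | Amount: 2500 cells/well | Schedule: 3 h 37 °C compound exposure, 1 h room-temperature reagent incubation | Measured by: CaspaseGlo luminescence | Measure: Caspase activity from luminescent signal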
(The purpose of a counterscreen is to sort out artefacts and off-target activity.)

The structures appear in SMILES notation. Values without a mark were called inactive.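 Rule for the calls: active = curve reaches 10% of the strong reference activator's caspase signal at or below the top valid tested dose; inactive = signal moves in the opposite direction, or the rest.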

On to `C/C1=C/C(=O)O[C@@H]2C[C@@H](CC[C@H](C)/C=C\CC1)O[C@@](O)(C1CSC(=O)N1)C2` (stereo partly specified), for which the caspase activation is 2.23%.
